According to ChEMBL document CHEMBL1649336, “Isolation and characterization of minor analogues of silvestrol and other constituents from a large-scale re-collection of Aglaia foveolata” (J Nat Prod, 2010):

Assays:
[1] = test system: HT-29; experiment: Cytotoxicity against human HT-29 cells after 3 days by sulforhodamine B assay; assay type: functional; details: HT-29, 72 h, read-out: ED50 (the source's name)
Method in brief: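 HT-29 (ATCC) cells grown in MEME with 10% FBS and antibiotics at 37 °C, 5% CO2, used one day after a medium change at 60–70% confluence. 9500 cells/well exposed in triplicate to serial dilutions (10% DMSO vehicle, also the control) for 3 days. Cells fixed with cold TCA, stained with 0.4% SRB, dye solubilized in 10 mM Tris (pH 10), A515 read. ED50 by nonlinear regression.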

[2] = molecular target: Transcription factor p65 (Homo sapiens, UniProt Q04206); experiment: Inhibition of NF-kappaB p65 isolated from nuclear extract of human HeLa cells assessed as blockade of binding to biotinylated consesus sequence by chemiluminescence assay; assay type: cell-free
Transcription factor p65, sequence (Q04206 whole entry): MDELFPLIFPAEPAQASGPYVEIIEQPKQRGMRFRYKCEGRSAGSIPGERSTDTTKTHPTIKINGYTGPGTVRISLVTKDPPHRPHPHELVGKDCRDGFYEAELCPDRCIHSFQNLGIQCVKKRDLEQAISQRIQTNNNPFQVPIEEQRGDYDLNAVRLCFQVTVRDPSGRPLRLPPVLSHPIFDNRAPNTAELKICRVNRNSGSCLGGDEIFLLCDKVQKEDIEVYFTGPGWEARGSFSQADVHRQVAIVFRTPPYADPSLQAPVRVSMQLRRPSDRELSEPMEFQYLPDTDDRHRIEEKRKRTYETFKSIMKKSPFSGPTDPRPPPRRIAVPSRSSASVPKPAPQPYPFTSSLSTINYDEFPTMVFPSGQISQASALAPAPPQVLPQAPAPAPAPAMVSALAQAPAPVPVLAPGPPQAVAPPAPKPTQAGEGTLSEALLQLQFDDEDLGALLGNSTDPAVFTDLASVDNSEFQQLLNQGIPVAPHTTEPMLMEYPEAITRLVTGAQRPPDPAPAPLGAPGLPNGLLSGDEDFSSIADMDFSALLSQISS

IC50 [2] [nM] | Structure (SMILES) | EC50 [1] [nM]
 | COC(=O)[C@H]1[C@@H](O)[C@@]2(O)c3c(OC)cc(O[C@@H]4O[C@@H]([C@H](O)CO)CO[C@@H]4OC)cc3O[C@@]2(c2ccc(OC)cc2)[C@@H]1c1ccccc1 | 2290
 | COC(=O)[C@H]1[C@@H](O)[C@@]2(O)c3c(OC)cc(O[C@@H]4O[C@@H]([C@@H](O)CO)CO[C@@H]4OC)cc3O[C@@]2(c2ccc(OC)cc2)[C@@H]1c1ccccc1 | 1070
> 20000 | CC(C)(O)[C@@H]1CC[C@@]2(O)CC[C@]3(C)[C@H](CC[C@@H]4[C@@]5(C)CCC(=O)C(C)(C)[C@H]5CC[C@]43C)[C@H]2O1 | > 10000
> 20000 | CC(C)(O)[C@@H]1CC[C@](C)([C@H]2CC[C@]3(C)[C@@H]2CC[C@@H]2[C@@]4(C)CCC(=O)OC(C)(C)[C@@H]4CC[C@]23C)O1 | > 10000
> 20000 | CC(C)(O)[C@@H]1CC[C@@](C)([C@H]2CC[C@]3(C)[C@@H]2CC[C@@H]2[C@@]4(C)CCC(=O)OC(C)(C)[C@@H]4CC[C@]23C)O1 | > 10000
> 20000 | CC(C)C1=CC2=C(CO)C(=O)C[C@@H](O)[C@]2(C)CC1 | > 10000
 | COC(=O)[C@H]1[C@@H](O)[C@@]2(O)c3c(OC)cc(O[C@@H]4O[C@@H]([C@@H](O)CO)CO[C@H]4OC)cc3O[C@@]2(c2ccc(OC)cc2)[C@@H]1c1ccccc1 [2'-EPISILVESTROL] | 1
 | CC[C@@]1(O)C(=O)OCc2c1cc1n(c2=O)Cc2cc3ccccc3nc2-1 [CAMPTOTHECIN] | 60
 | CC(=O)O[C@H]1C(=O)[C@@]2(C)[C@H]([C@H](OC(=O)c3ccccc3)[C@]3(O)C[C@H](OC(=O)[C@H](O)[C@@H](NC(=O)c4ccccc4)c4ccccc4)C(C)=C1C3(C)C)[C@]1(OC(C)=O)CO[C@@H]1C[C@@H]2O [PACLITAXEL] | 0.6

Structure (SMILES) | IC50 [2] [nM] | EC50 [1] [nM]
COC(=O)[C@H]1[C@@H](O)[C@@]2(O)c3c(OC)cc(O[C@@H]4O[C@@H]([C@H](O)CO)CO[C@H]4OC)cc3O[C@@]2(c2ccc(OC)cc2)[C@@H]1c1ccccc1 [SILVESTROL] | > 20000 | 0.7
